Assay results collected from several papers.
Lines come from different studies, so protocols differ.
CDK4 with cyclin D1: Cyclin-dependent kinase 4, with cyclin D1 (CDK4, Homo sapiens, UniProt P11802)
CDK4 with cyclin D3: Cyclin-dependent kinase 4, with cyclin D3 (CDK4, Homo sapiens, UniProt P11802)
CDK4: Cyclin-dependent kinase 4 (CDK4, Homo sapiens, UniProt P11802)

SMILES	target	assay	setting	remaining binding [%]
FC(F)(F)Oc1cccc(-c2cnc3ccc(-c4ccncc4)nn23)c1	CDK4 with cyclin D1	cell-free assay, competition with immobilised ligand	5 µM	46
O=C(Nc1cnc(Oc2ccc(F)cc2)nc1)N1CCc2ncccc2[C@@H]1c1ccc(F)cc1	CDK4 with cyclin D1	cell-free assay, competition with immobilised ligand	1 µM	100
C[C@@H](c1ccc(-n2cnc3c(N)ncnc32)cc1)N1CCc2nn(C)c(Cc3ccccc3)c2C1=O	CDK4 with cyclin D3	binding, competition with immobilised ligand	0.1 µM	68
O=C(Nc1c[nH]nc1C(=O)NC1CCNCC1)c1cc(F)cc(F)c1	CDK4	binding, competition with immobilised ligand	1 µM	100
O=C(c1ccc(Nc2ncc(Cl)c(-c3ccc(Cl)s3)n2)cc1)N1CCC(N2CCCC2)CC1	CDK4 with cyclin D3	binding, competition with immobilised ligand	1 µM	0.9
CS(=O)(=O)NCC[C@H](NC(=O)c1cncc2c1cnn2-c1ccc(F)cc1)c1ccnc(S(C)(=O)=O)c1	CDK4 with cyclin D1	cell-free assay, competition with immobilised ligand	1 µM	100
COc1ncc2cc3ccccc3nc2c1C#N	CDK4	cell-free assay, competition with immobilised ligand	5 µM	74
Cc1cc(NC(=O)c2cccc(S(F)(F)(F)(F)F)c2)cc(-n2ccn3nc(-c4cccnc4)cc23)c1	CDK4	cell-free assay, competition with immobilised ligand	1 µM	79.3
COc1cnc(Nc2cccc(S(N)(=O)=O)c2)nc1N1CCN(c2ccccc2)C(=O)C1	CDK4 with cyclin D3	binding, competition with immobilised ligand	1 µM	87
CN(C)c1nccc(-c2cnc3ncccn23)n1	CDK4 with cyclin D1	binding	1 µM	51
O=C(NCCCN1CCOCC1)c1ccc(Nc2ncc(Cl)c(-c3ccc(Cl)s3)n2)cc1	CDK4 with cyclin D1	binding, competition with immobilised ligand	1 µM	0.5
C[C@@H]1CCN(c2nccc(-c3cnn4ncccc34)n2)C1	CDK4	binding	1 µM	79
CN(C)CC#Cc1ccc(OCCCc2sc(N3CCc4cccc(C(=O)Nc5nc6ccccc6s5)c4C3)nc2C(=O)O)c(F)c1	CDK4 with cyclin D3	cell-free assay, competition with immobilised ligand	1 µM	100
COc1ccnn2ncc(-c3ccnc(N(C)C)n3)c12	CDK4	binding	1 µM	95
O=C(c1ccc(Nc2ncc(Cl)c(-c3cc4ccccc4s3)n2)cc1)N1CCC(N2CCCC2)CC1	CDK4 with cyclin D1	binding, competition with immobilised ligand	1 µM	3.6
CN(CCCC(F)(F)F)c1nccc(-c2cnn3ncccc23)n1	CDK4 with cyclin D1	binding	1 µM	61
c1ccc(N2CCN(Cc3nc4ccccc4[nH]3)CC2)nc1	CDK4	binding, competition with immobilised ligand	1 µM	100
Cc1cnn2ncc(-c3ccnc(N(C)C)n3)c2c1	CDK4	binding	1 µM	95
CC(=O)c1c(NS(C)(=O)=O)c2cc(-c3ccc(Cl)cc3)c(-c3ccc(Cl)cc3Cl)nc2n(C)c1=O	CDK4 with cyclin D1	cell-free assay, competition with immobilised ligand	1 µM	100
